Laboratory results from PubChem BioAssay.
Calls of active or inactive are those of the source.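 How the source made its calls, unless noted: active means inhibition above 20% together with a positive visual image hit; inconclusive means visual image hit but inhibition not above 20%; inactive means no visual image hit.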

Tests used:
[1] = inhibitors of TNFa-induced NFkB p65 translocation, primary screen, imaging, HUVEC, MLSMR starter and 10KST1 sets (AID 438); details: HUVEC TNFa-induced p65 nuclear translocation; cell count: measured here: nuclei count (cytotoxicity indicator), at 2.08 µM; inhibition: at 2 µM, stronger effect = higher value, 0% TNFa-plus-vehicle, 100% no-TNFa wells;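 further: compound added about 3h40 before a 20 min TNFalpha stimulation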;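 on inhibition: signal is the nuclear over cytoplasmic p65 intensity ratio per well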
[2] = inhibitors of E-selectin induction by TNFa, primary screen, imaging, HUVEC, immunofluorescence, MLSMR starter and 10KST1 sets (AID 487;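 active means visually confirmed hit in the image check and inhibition above 20%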;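 on inhibition: signal is fraction of cell area covered by stained E-selectin grains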;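 on nuclei count: 100% = median nuclei count of all wells on the same plate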); details: HUVEC TNFalpha-induced E-selectin immunofluorescence imaging, at 2 µM; inhibition: stronger effect = higher value; nuclei count: measured here: cell number, toxicity
[3] = DUSP6 inhibitors restoring Erk phosphorylation by chemical complementation, primary imaging in DUSP6-transfected HeLa (AID 609;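 active means compounds giving at least 50% inhibition in the cell-based MKP-3 phosphatase rescue imaging test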;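 on inhibition: phospho-Erk level distribution per well compared with pooled transfected vehicle control wells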); details: HeLa MKP-3 transfected, phospho-Erk imaging KS statistic, at 10 µM, cells stimulated with TPA for 15 min
[4] = target: Dual specificity protein phosphatase 6 (Homo sapiens) (UniProt Q16828); assay: as above; details: HeLa MKP-3 transfected, phospho-Erk imaging KS statistic; at 10 µM; stronger effect = higher value; cells stimulated with TPA for 15 min
[5] = target: Voltage-gated potassium channel subunit beta-2 (Rattus norvegicus) (UniProt P62483); assay: KvBeta enzyme negative modulators, primary screen, biochemical, NADPH fluorescence (AID 622;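 active means fluorescence slope higher than the sample average by over 3 SD, cut at about -0.22 in these data, passing the limit was not always enough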;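 further: slope of raw intensity against log time taken from 70 to 1610 s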); details: recombinant KvBeta, 4-cyanobenzaldehyde reduction, at 10 µM, stronger effect = higher value
[6] = target: Voltage-gated potassium channel subunit beta-2 (Rattus norvegicus) (UniProt P62483); assay: KvBeta positive modulators, primary screen, biochemical, NADPH fluorescence (AID 623;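 active means NADPH fluorescence slope more negative than the mean of all samples by about 3 SD, 99.7% confidence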;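 further: fluorescence intensity change per second fitted from 20 to 320 s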); details: Recombinant KvBeta, NADPH fluorescence decrease slope, 10 min; at 10 µM; stronger effect = lower value
[7] = target: Muscarinic acetylcholine receptor M4 (Homo sapiens) (UniProt P08173); assay: compounds altering M4/GIRK thallium flux, either direction, primary screen, M4 allosteric agonist project, cell-based, HEK293 M4/GIRK, BTC-AM (AID 625;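 active means fluorescence slope after compound addition differing from the mean of all tested samples at 99.7% confidence, mostly higher but some lower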;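 further: thallium influx through GIRK channels coupled to M4 in HEK293 cells with BTC-AM dye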); details: at 10 µM, actives lie on both sides
How it was run: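 Assay system: HEK293 cells with M4 receptor and GIRK channels / Controls: carbachol and DMSO controls / Schedule: 1 h dye loading, 2 min kinetic read / Technique: kinetic fluorescence with BTC-AM dye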

[8] = inhibitors of larval lipid processing in zebrafish, primary screen, whole organism, PED6 fluorescence, gall bladder and intestine (AID 686;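 active means a full or partial loss of lipid-probe fluorescence in the fish gall bladder, intestine or both, judged by eye; inactive means no fluorescence loss, or compound toxic to the fish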;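 further: larvae 5 to 7 days old with five fish per well; signal comes from phospholipase A2 cleavage of quenched PED6 carried via bile; overnight exposure to compound and PED6 before scoring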); details: Zebrafish larvae PED6 lipid processing, fluorescence scoring; screened at 20 µM (by protocol)
How it was run: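 Doses: 20 µM single dose. Test system: live zebrafish larvae aged 5-7 days, whole organism. Quantity: five larvae per well. Measured by: By-eye fluorescence microscopy. Reagent: ingested quenched lipid PED6 at 100 nM. Read-out: visual per-well fluorescence inhibition score. Times: overnight exposure of larvae to compound plus PED6.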

[9] = inhibitors of Chlamydomonas gravitaxis, primary screen, whole organism, Chlamydomonas reinhardtii, WT vs cilia-less mutant, absorbance, 96-well (AID 463189;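 active means inhibition at or above 50% relative to wild type and mutant plate controls; inactive means inhibition below 50%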;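 further: 0% = wild type cc124 cells in DMSO and 100% = ciliumless bld1 mutant cells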); details: OD600 absorbance, 2 days, at 10 µM, stronger effect = higher value
[10] = measured here: cell density z-score
[11] = measured here: nuclear c-Myc green intensity z-score
[12] = measured here: nuclear pErk red intensity z-score, stronger effect = higher value

Muscarinic acetylcholine receptor M4 (Homo sapiens), sequence (P08173 whole entry, looked up): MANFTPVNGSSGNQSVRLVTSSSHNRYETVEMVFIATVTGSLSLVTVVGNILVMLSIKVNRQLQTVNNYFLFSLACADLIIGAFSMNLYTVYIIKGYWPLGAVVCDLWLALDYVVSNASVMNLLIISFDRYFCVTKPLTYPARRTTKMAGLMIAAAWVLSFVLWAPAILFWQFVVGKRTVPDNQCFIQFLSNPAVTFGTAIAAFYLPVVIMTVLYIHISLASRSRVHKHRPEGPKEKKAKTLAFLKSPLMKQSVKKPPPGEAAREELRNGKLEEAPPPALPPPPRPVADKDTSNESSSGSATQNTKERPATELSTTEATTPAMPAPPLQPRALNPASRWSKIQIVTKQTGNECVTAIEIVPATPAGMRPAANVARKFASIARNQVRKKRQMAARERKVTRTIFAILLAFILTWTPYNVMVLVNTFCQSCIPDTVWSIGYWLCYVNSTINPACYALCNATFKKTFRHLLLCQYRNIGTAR
Dual specificity protein phosphatase 6 (Homo sapiens), sequence (Q16828 whole entry, looked up): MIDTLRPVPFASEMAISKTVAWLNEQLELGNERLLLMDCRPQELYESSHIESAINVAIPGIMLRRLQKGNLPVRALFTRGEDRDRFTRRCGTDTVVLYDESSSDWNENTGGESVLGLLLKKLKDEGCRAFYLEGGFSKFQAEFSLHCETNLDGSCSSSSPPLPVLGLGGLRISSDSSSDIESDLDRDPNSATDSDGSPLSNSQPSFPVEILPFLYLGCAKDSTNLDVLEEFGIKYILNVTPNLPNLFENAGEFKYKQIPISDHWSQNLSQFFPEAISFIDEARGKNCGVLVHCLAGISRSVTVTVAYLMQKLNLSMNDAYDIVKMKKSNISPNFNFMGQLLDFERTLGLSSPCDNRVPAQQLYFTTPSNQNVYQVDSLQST
Voltage-gated potassium channel subunit beta-2 (Rattus norvegicus), sequence (P62483 whole entry, looked up): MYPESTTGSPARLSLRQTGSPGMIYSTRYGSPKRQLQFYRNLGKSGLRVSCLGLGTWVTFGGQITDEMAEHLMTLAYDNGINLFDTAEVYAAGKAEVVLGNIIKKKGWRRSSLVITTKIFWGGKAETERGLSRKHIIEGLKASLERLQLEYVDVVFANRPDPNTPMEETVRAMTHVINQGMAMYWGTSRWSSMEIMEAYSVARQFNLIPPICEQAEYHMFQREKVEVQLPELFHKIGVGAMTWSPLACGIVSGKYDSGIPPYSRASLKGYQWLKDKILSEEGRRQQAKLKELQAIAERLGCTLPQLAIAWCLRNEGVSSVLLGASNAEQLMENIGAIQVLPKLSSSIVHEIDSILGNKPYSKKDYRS

Compound: N#Cc1c(N2CCOCC2)nc(-c2ccco2)c2c1CCCC2
- cell count [1]: 536
- inhibition [1]: -3% (inactive)
- inhibition [2]: -19.5% (inactive)
- nuclei count [2]: 96.6%
- z-score [3, 10]: 0.112
- z-score [3, 11]: 0.592
- z-score [3, 12]: -1.17
- inhibition [4]: -2.09% (inactive)
- fluorescence slope [5]: -0.412 (inactive)
- NADPH fluorescence slope [6]: -2e-05 (inactive)
- fluorescence slope [7]: 0.00398 (inactive)
- outcome [8]: inactive
- inhibition [9]: 18.9% (inactive)

Compound: CCCOC(=O)CSC1=C(C#N)C(c2ccc3c(c2)OCO3)CC(=O)N1 (stereo not drawn)
- cell count [1]: 674
- inhibition [1]: -6.1% (inactive)
- inhibition [2]: -91.1% (inactive)
- nuclei count [2]: 161%
- z-score [3, 10]: 0.796
- z-score [3, 11]: -0.679
- z-score [3, 12]: -1.26
- inhibition [4]: -7.86% (inactive)
- fluorescence slope [5]: -0.487 (inactive)
- NADPH fluorescence slope [6]: -6.2e-05 (inactive)
- fluorescence slope [7]: 0.00536 (inactive)
- outcome [8]: inactive
- inhibition [9]: 6.85% (inactive)

Compound: CCC(NC(=O)Nc1ncccc1C)(C(F)(F)F)C(F)(F)F
- cell count [1]: 612
- inhibition [1]: 5.3% (inactive)
- inhibition [2]: -36.6% (inactive)
- nuclei count [2]: 104%
- z-score [3, 10]: 1.12
- z-score [3, 11]: 0.397
- z-score [3, 12]: -1.61
- inhibition [4]: 20.2% (inactive)
- fluorescence slope [5]: -0.508 (inactive)
- NADPH fluorescence slope [6]: -1.7e-05 (inactive)
- fluorescence slope [7]: 0.00598 (inactive)
- outcome [8]: inactive
- inhibition [9]: 35.4% (inactive)

Compound: CC(NC(=O)Nc1cccnc1)(C(F)(F)F)C(F)(F)F
- cell count [1]: 706
- inhibition [1]: -5.1% (inactive)
- inhibition [2]: -177% (inactive)
- nuclei count [2]: 184%
- z-score [3, 10]: 0.533
- z-score [3, 11]: -0.524
- z-score [3, 12]: 0.0759
- inhibition [4]: 7.93% (inactive)
- fluorescence slope [5]: -0.454 (inactive)
- NADPH fluorescence slope [6]: -0.000301 (inactive)
- fluorescence slope [7]: 0.00556 (inactive)
- outcome [8]: inactive
- inhibition [9]: 0.542% (inactive)

Compound: Cc1ccc(Oc2nc3c(c(=O)n(Cc4ccccc4F)c(=O)n3C)n2C)cc1
- cell count [1]: 749
- inhibition [1]: 2.1% (inactive)
- inhibition [2]: -74.9% (inactive)
- nuclei count [2]: 156%
- z-score [3, 10]: 0.256
- z-score [3, 11]: -1.95
- z-score [3, 12]: -0.363
- inhibition [4]: 19.8% (inactive)
- fluorescence slope [5]: -0.508 (inactive)
- NADPH fluorescence slope [6]: -3.8e-05 (inactive)
- fluorescence slope [7]: 0.00827 (inactive)
- outcome [8]: inactive
- inhibition [9]: 11.6% (inactive)

Compound: CCc1nc2n[nH]c(N)c2c2c1CCCC2
- cell count [1]: 410
- inhibition [1]: -3% (inactive)
- inhibition [2]: -224% (inactive)
- nuclei count [2]: 194%
- z-score [3, 10]: 1.38
- z-score [3, 11]: -1.2
- z-score [3, 12]: -1.94
- inhibition [4]: 5.42% (inactive)
- fluorescence slope [5]: -0.476 (inactive)
- NADPH fluorescence slope [6]: -5.3e-05 (inactive)
- fluorescence slope [7]: 0.00476 (inactive)
- outcome [8]: inactive; toxic
- inhibition [9]: 2.25% (inactive)
